Here are results for 14 molecules from ChEMBL document CHEMBL2062400, “RCAI-84, 91, and 105-108, ureido and thioureido analogs of KRN7000: their synthesis and bioactivity for mouse lymphocytes to produce Th1-biased cytokines” (Bioorg Med Chem, 2012).

Molecules are shown by their SMILES. The source made the active and inactive calls. The calls are words filed in the database; no cut-off is given here.

Experiment [1] deals with Mus musculus. As to the kind of experiment: Immunostimulatory activity in C57BL/6J mouse assessed as increase in IFNgamma level at 2 ug, iv upto 24 hrs by ELISA. Format: functional, organism-based. In a few lines:
(§1)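 Mice were 8-week C57BL/6J kept under SPF conditions. Glycolipid was dissolved in DMSO (1.0 mg/mL, 80 °C, 30 min), diluted to 200 µg/mL in PBS with 0.5% Tween20, then to 10 µg/mL in PBS. A 200 µL dose (2 µg/mouse) was given iv. Retro-orbital plasma was taken at 3–60 h. IFN-γ was read by ELISA and IL-4 by CBA. Data are mean ± SD of 3 mice, repeated 3 times.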
(In general: An ELISA detects its analyte on a solid surface through an enzyme-linked reagent.)

Experiment [2] has as its system Mus musculus. As to the kind of experiment: Immunostimulatory activity in C57BL/6J mouse assessed as increase in IL4 level at 2 ug, iv by cytometric bead array method. Format: functional, organism-based. In a few lines: as §1
For experiment [3], the system named is Mus musculus. As to the kind of experiment: Immunostimulatory activity in C57BL/6J mouse assessed as IFNgamma level at 5 ug, ip at 16 hrs by sandwich ELISA relative to KRN7000. Type of experiment: functional.
The test system of experiment [4] is Mus musculus. In words: Immunostimulatory activity in C57BL/6J mouse assessed as IL4 level at 5 ug, ip at 2 hrs by sandwich ELISA relative to KRN7000. Format: functional.
Experiment [5] deals with Mus musculus. In words: Immunostimulatory activity in C57BL/6J mouse assessed as increase in IL12p70 level at 2 ug, iv from 3 to 12 hrs by cytometric bead array method relative to KRN7000. Type of experiment: functional, organism-based. In a few lines:
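Eight-week SPF C57BL/6J mice received 2 µg glycolipid iv (200 µL of 10 µg/mL in PBS, from a DMSO stock diluted in PBS/0.5% Tween20). Plasma was collected from the retro-orbital plexus with heparinized capillaries at 3, 6, 12, 24, 36, 48 and 60 h. IL-12p70 was quantified by cytometric bead array.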

Experiment [6] has as its system Mus musculus. In words: Immunostimulatory activity in C57BL/6J mouse assessed as IFNgamma level at 2 ug, iv upto 24 hrs by ELISA relative to KRN7000. Format: functional.
In experiment [7] the test system is Mus musculus. As to the kind of experiment: Immunostimulatory activity in C57BL/6J mouse assessed as IL4 level at 2 ug, iv by cytometric bead array method relative to KRN7000. Type of experiment: functional.

Take `CCCCCCCCCCCCCC[C@@H](O)[C@@H](O)[C@H](CO[C@H]1O[C@H](CO)[C@H](O)[C@H](O)[C@H]1O)NC(=O)NCCCCCc1ccccc1`: the result in the experiment with Mus musculus [1] and in the experiment on Mus musculus [2] was inactive. With `CCCCCCCCCCCCCCCCCCCCCCCCC(F)(F)C(=O)N[C@@H](CO[C@H]1O[C@H](CO)[C@H](O)[C@H](O)[C@H]1O)[C@H](O)[C@H](O)CCCCCCCCCCCCCC`, the Activity in the experiment with Mus musculus [3] worked out at 50%; with Mus musculus [4], 100%. As for `CCCCCCCCCCCCCCCCCCCCCCCCCC(=O)N[C@@H](CC[C@H]1O[C@H](CO)[C@H](O)[C@H](O)[C@H]1O)[C@H](O)[C@H](O)CCCCCCCCCCCCCC`, the outcome in the experiment on Mus musculus [1] was Active.

For the molecule `CCCCCCCCCCCCCCCCCCCCCCCCNC(=O)N[C@@H](CO[C@H]1O[C@H](CO)[C@H](O)[C@H](O)[C@H]1O)[C@H](O)[C@H](O)CCCCCCCCCCCCCC`, the outcome in the experiment with Mus musculus [1] and in the experiment on Mus musculus [5] was Active. On to `CCCCCCCCCCCCCCCCCCCCCCCCCC(=O)N[C@@H](CS[C@H]1O[C@H](CO)[C@H](O)[C@H](O)[C@H]1O)[C@H](O)[C@H](O)CCCCCCCCCCCCCC`, for which the result in the experiment with Mus musculus [1] was inactive. With `CCCCCCCCCCCCCC[C@@H](O)[C@@H](O)[C@H](CO[C@H]1O[C@H](CO)[C@H](O)[C@H](O)[C@H]1O)NC(=O)NCCCCCCCC`, the result in the experiment with Mus musculus [1] and in the experiment on Mus musculus [2] was Active. With `CCCCCCCCCCCCCCCCNC(=O)N[C@@H](CO[C@H]1O[C@H](CO)[C@H](O)[C@H](O)[C@H]1O)[C@H](O)[C@H](O)CCCCCCCCCCCCCC`, the result with Mus musculus [1] and in the experiment on Mus musculus [2] was Active. `CCCCCCCCCCCCCCCCCCCCCCCCCC(=O)N[C@@H](CO[C@H]1C[C@H](CO)[C@H](O)[C@H](O)[C@H]1O)[C@H](O)[C@H](O)CCCCCCCCCCCCCC`: the result in the experiment on Mus musculus [1] was Active. On to `CCCCCCCCCCCCCCCCCCCCCCCCCC(=O)N[C@@H](CO[C@H]1O[C@H](CO)[C@H](O)[C@H](O)[C@H]1O)[C@H](O)[C@H](O)CCCCCCCCCCCCCC`, for which, in the experiment with Mus musculus [2], the outcome was Active. For `CCCCCCCCCCCCCCCCCCCCCCCCCC(=O)N[C@@H](CO[C@H]1C[C@H](COC)[C@H](O)[C@H](O)[C@H]1O)[C@H](O)[C@H](O)CCCCCCCCCCCCCC`, in the experiment with Mus musculus [1], the outcome was Active. `CCCCCCCCCCCCCC[C@@H](O)[C@@H](O)[C@H](CO[C@H]1O[C@H](CO)[C@H](O)[C@H](O)[C@H]1O)NC(=O)CCCCCc1ccccc1`: in the experiment on Mus musculus [1], the outcome was inactive.

On to `CCCCCCCCCCCCCCCCCC(=O)N[C@@H](CO[C@H]1O[C@H](CO)[C@H](O)[C@H](O)[C@H]1O)[C@H](O)[C@H](O)CCCCCCCCCCCCCC`, for which the Activity in the experiment with Mus musculus [6] was found to be 10%; in the experiment on Mus musculus [7], 40%. `CCCCCCCCCCCCCCCCNC(=S)N[C@@H](CO[C@H]1O[C@H](CO)[C@H](O)[C@H](O)[C@H]1O)[C@H](O)[C@H](O)CCCCCCCCCCCCCC`: the result in the experiment with Mus musculus [1] and with Mus musculus [2] was inactive. As to `CCCCCCCCCCCCCCCCCCCCCCCCNC(=O)N[C@@H](CO[C@H]1O[C@H](COC)[C@H](O)[C@H](O)[C@H]1O)[C@H](O)[C@H](O)CCCCCCCCCCCCCC`, the outcome in the experiment with Mus musculus [1] and in the experiment with Mus musculus [5] was Active.
